# Laboratory results: PubChem BioAssay
# A number with no mark means an inactive call.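 Rule for the calls, unless noted: active = growth inhibition above 25% in both replicates, a cutoff set 3 SD above the mean; inconclusive = above 25% in only one replicate; inactive = the rest.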
# Experiment: OD615 S. cerevisiae growth inhibition, permissive medium, pilot counter-assay, permissive growth control for S. cerevisiae lifespan shortening project (AID 705)
# Conditions: OD615, 24 h, at 10 µM, active compounds read high
# In short: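 assay system = Saccharomyces cerevisiae strain carrying genetically modified DeaD replicative-lifespan system | medium = SC raffinose/galactose permissive medium | dosing = 10 µM single dose, 0.25% DMSO | schedule = 24 h compound exposure at 30 °C after 4 h pre-growth | measured by = OD at 615 nm | read-out basis = growth inhibition from lowered OD615 after 24 h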
row,Compound,growth inhibition [%]
1,O=C(Cn1cc2c(n1)CCCC2)N1CCOCC1,-13.2
2,CCOc1ccc(-c2nnc3ccc(SCC(=O)N4CCCCC4)nn23)cc1,-0.225
3,O=C(NC1CCCCCCC1)c1c(O)c2ccccc2[nH]c1=O,-3.12
4,COC(=O)C(C)Sc1nnc(Cc2cc(=O)[nH]c(=O)[nH]2)n1-c1ccc(OC)cc1 (stereo not given),8.07
5,O=C(CCn1c(=O)oc2ccccc21)Nc1ccc2c(c1)OCCO2,-3.18
6,CCCOC(=O)C1=C(C)NC2=C(C(=O)C(C(=O)OC)C(C)C2)C1c1ccc(N(CC)CC)cc1 (stereo not given),-10.6
7,CC1CCc2nn(CC(=O)NCCCN3CCCC3=O)cc2C1 (stereo not given),-17.8
8,COc1ccc(C2C(C(=O)Nc3ccccc3OC)=C(C)Nc3ncnn32)cc1 (stereo not given),-18.5
9,COc1ccccc1NC(=O)CSc1nc2ncccc2[nH]1,-4.5
10,O=C(NCc1ccccc1Cl)c1cnc2n(c1=O)CCS2,3.67
11,CCCS(=O)(=O)c1nc(S(=O)(=O)c2ccc(C)cc2)c(NCCCN2CCOCC2)s1,0.84
12,CCOC(=O)C(C)Sc1ncnc2nc[nH]c12 (stereo not given),-1.5
13,O=C(CSc1ncccn1)NCCc1ccccc1,-4.5
14,CN1CCN(C(=O)c2ccc3c(c2)N(Cc2cccc(Cl)c2)C(=O)c2ccccc2S3=O)CC1 (stereo not given),-4.92
15,Cc1nc2sc(C(c3ccccc3)N3CCN(CCO)CC3)c(O)n2n1 (stereo not given),-5.65
16,N=c1n(CCO)c2ccccc2n1CCOc1ccc(Cl)cc1Cl,-0.15
17,CCOCCCNC(=O)C(c1ccc(Cl)cc1)N1CCN(c2ccccc2)CC1 (stereo not given),-7.14
18,CCn1c(CNC(=O)c2ccc(OC)cc2)nnc1SC,-3.98
19,COc1ccc(C2C(C(=O)NCCN(C)C)c3ccccc3C(=O)N2C)cc1OC (stereo not given),-7.69
20,Cc1csc2nc(CNS(=O)(=O)c3ccc(-c4ccccc4)cc3)cn12,-8.76

row,Compound,growth inhibition [%]
1,Cc1cc(-c2nnco2)c(C)n1-c1ccc(F)cc1,-8.75
2,Cc1nn(-c2ccccc2)c(C)c1C(=O)OCC(=O)Nc1ccc2c(c1)OCO2,-15.6
3,Cc1nc2ccccc2n1-c1ccccc1,-0.46
4,CCSc1nnc(-c2ccc(Cl)cc2Cl)o1,-10.3
5,COc1ccccc1N1CCN(C(=O)CCCCn2c(=O)[nH]c3ccsc3c2=O)CC1,-4.33
6,C=CCn1c(CSc2nc3ccccc3s2)nnc1SCC(=O)OCC,-1.57
7,COc1ccc(-n2ncc3c(N4CCCCC4)ncnc32)cc1,-12.2
8,CCC(=O)NCc1nc2ccccc2n1Cc1ccccc1F,-7.37
9,O=C(CCS(=O)CCC(=O)NCc1ccccc1)NCc1ccccc1,-2.28
10,COc1ccc(N2CCN(C(=O)C(Cc3ccccc3)n3cccc3)CC2)cc1 (stereo not given),-14.4
11,CCCC(=O)c1ccc(N2CCOCC2)c(F)c1,-7.96
12,Cc1ccccc1-n1c(Cn2c(=O)sc3ccccc32)nnc1SCC(=O)N1CCOCC1,-5.92
13,COc1ccc(OC)c2sc(NC(=O)c3ccc(Br)s3)nc12,-1.73
14,CCc1c(C)sc(NC(=O)c2cccs2)c1C(=O)OC(C)C,-3.37
15,COc1ccc(C(=O)Nc2ccccc2C(=O)NCCCn2ccnc2)cc1,-1.82
16,CC(=O)Nc1ccc(C(=O)c2ccccc2)cc1,8.43
17,O=C(NCCCN1CCC(Cc2ccccc2)CC1)C1CC(=O)N(C2CCCC2)C1 (stereo not given),1.72
18,CC(C)(C)c1nc(CN2CCCCC2)cc(CN2CCCCC2)c1O,-13.8
19,O=C1CCC(=O)N1CNc1cccnc1,-7.25
20,O=C(Cc1c(F)cccc1Cl)c1ccc(O)cc1O,-10.5

# Experiment: Restrictive medium S. cerevisiae growth inhibition, OD615, pilot screen of yeast lifespan reduction project, restrictive growth control (AID 706;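 active = growth inhibition above a set limit, 3 SD over mean compound inhibition, in both replicates, cut at about 43% in these data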;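 note: modified DeaD lifespan yeast strain shifted to restrictive glucose medium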)
# Conditions: OD615, 48 h, at 10 µM, active compounds read high
# In short: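 Buffer or medium: CSMM-D glucose medium. Material: genetically modified Saccharomyces cerevisiae, DeaD replicative lifespan assay strain. Times: 48 h compound exposure at 30 °C. Measured by: optical density at 615 nm.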
row,Compound,growth inhibition [%]
1,O=C(Cn1cc2c(n1)CCCC2)N1CCOCC1,-4.99
2,CCOc1ccc(-c2nnc3ccc(SCC(=O)N4CCCCC4)nn23)cc1,9.67
3,O=C(NC1CCCCCCC1)c1c(O)c2ccccc2[nH]c1=O,8.01
4,COC(=O)C(C)Sc1nnc(Cc2cc(=O)[nH]c(=O)[nH]2)n1-c1ccc(OC)cc1 (stereo not given),4.31
5,O=C(CCn1c(=O)oc2ccccc21)Nc1ccc2c(c1)OCCO2,-9.54
6,CCCOC(=O)C1=C(C)NC2=C(C(=O)C(C(=O)OC)C(C)C2)C1c1ccc(N(CC)CC)cc1 (stereo not given),-19.6
7,CC1CCc2nn(CC(=O)NCCCN3CCCC3=O)cc2C1 (stereo not given),-22.7
8,COc1ccc(C2C(C(=O)Nc3ccccc3OC)=C(C)Nc3ncnn32)cc1 (stereo not given),6.38
9,COc1ccccc1NC(=O)CSc1nc2ncccc2[nH]1,17.8
10,O=C(NCc1ccccc1Cl)c1cnc2n(c1=O)CCS2,0.685
11,CCCS(=O)(=O)c1nc(S(=O)(=O)c2ccc(C)cc2)c(NCCCN2CCOCC2)s1,-0.48
12,CCOC(=O)C(C)Sc1ncnc2nc[nH]c12 (stereo not given),-25.9
13,O=C(CSc1ncccn1)NCCc1ccccc1,2.61
14,CN1CCN(C(=O)c2ccc3c(c2)N(Cc2cccc(Cl)c2)C(=O)c2ccccc2S3=O)CC1 (stereo not given),-10.7
15,Cc1nc2sc(C(c3ccccc3)N3CCN(CCO)CC3)c(O)n2n1 (stereo not given),-2.6
16,N=c1n(CCO)c2ccccc2n1CCOc1ccc(Cl)cc1Cl,4.96
17,CCOCCCNC(=O)C(c1ccc(Cl)cc1)N1CCN(c2ccccc2)CC1 (stereo not given),6.11
18,CCn1c(CNC(=O)c2ccc(OC)cc2)nnc1SC,3.58
19,COc1ccc(C2C(C(=O)NCCN(C)C)c3ccccc3C(=O)N2C)cc1OC (stereo not given),-1.69
20,Cc1csc2nc(CNS(=O)(=O)c3ccc(-c4ccccc4)cc3)cn12,7

row,Compound,growth inhibition [%]
1,Cc1cc(-c2nnco2)c(C)n1-c1ccc(F)cc1,-5.7
2,Cc1nn(-c2ccccc2)c(C)c1C(=O)OCC(=O)Nc1ccc2c(c1)OCO2,-15.7
3,Cc1nc2ccccc2n1-c1ccccc1,10.2
4,CCSc1nnc(-c2ccc(Cl)cc2Cl)o1,-5.92
5,COc1ccccc1N1CCN(C(=O)CCCCn2c(=O)[nH]c3ccsc3c2=O)CC1,7.52
6,C=CCn1c(CSc2nc3ccccc3s2)nnc1SCC(=O)OCC,27.4
7,COc1ccc(-n2ncc3c(N4CCCCC4)ncnc32)cc1,0.385
8,CCC(=O)NCc1nc2ccccc2n1Cc1ccccc1F,-27
9,O=C(CCS(=O)CCC(=O)NCc1ccccc1)NCc1ccccc1,6.21
10,COc1ccc(N2CCN(C(=O)C(Cc3ccccc3)n3cccc3)CC2)cc1 (stereo not given),-6.94
11,CCCC(=O)c1ccc(N2CCOCC2)c(F)c1,-9.48
12,Cc1ccccc1-n1c(Cn2c(=O)sc3ccccc32)nnc1SCC(=O)N1CCOCC1,-11.6
13,COc1ccc(OC)c2sc(NC(=O)c3ccc(Br)s3)nc12,-13
14,CCc1c(C)sc(NC(=O)c2cccs2)c1C(=O)OC(C)C,5.3
15,COc1ccc(C(=O)Nc2ccccc2C(=O)NCCCn2ccnc2)cc1,-2.64
16,CC(=O)Nc1ccc(C(=O)c2ccccc2)cc1,6.52
17,O=C(NCCCN1CCC(Cc2ccccc2)CC1)C1CC(=O)N(C2CCCC2)C1 (stereo not given),-13.9
18,CC(C)(C)c1nc(CN2CCCCC2)cc(CN2CCCCC2)c1O,-12.6
19,O=C1CCC(=O)N1CNc1cccnc1,-12.2
20,O=C(Cc1c(F)cccc1Cl)c1ccc(O)cc1O,-0.825
